Experimental data published in BindingDB's records for doi:10.1021/jm200203f (Washington University, 2011).

Experiments:
[1] = biological target: T1, 5-hydroxytryptamine receptor 1A (Homo sapiens, UniProt P08908); test: Displacement of [3H]8-OH-DPAT from human 5HT1A receptor after 60 mins by liquid scintillation counting
T1 sequence (P08908 whole entry): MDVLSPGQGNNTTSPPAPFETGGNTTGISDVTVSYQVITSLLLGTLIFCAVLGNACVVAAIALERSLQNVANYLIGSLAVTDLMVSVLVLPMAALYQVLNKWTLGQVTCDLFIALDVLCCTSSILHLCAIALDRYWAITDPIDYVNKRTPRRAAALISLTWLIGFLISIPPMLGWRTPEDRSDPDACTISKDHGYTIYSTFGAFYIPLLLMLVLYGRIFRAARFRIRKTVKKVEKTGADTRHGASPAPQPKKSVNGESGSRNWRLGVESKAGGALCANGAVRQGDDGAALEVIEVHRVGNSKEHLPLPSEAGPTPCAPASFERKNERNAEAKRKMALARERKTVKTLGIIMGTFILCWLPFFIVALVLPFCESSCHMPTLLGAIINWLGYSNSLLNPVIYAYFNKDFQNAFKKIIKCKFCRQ
Procedure, shortened: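 Inhibitor spanned 0.1 nM–10 µM or 0.01 nM–1 µM; 10 µM WAY-100635 defined nonspecific binding. Cold wash, filtration, scintillation counting; IC50 by nonlinear regression.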

[2] = biological target: D(2) dopamine receptor (Homo sapiens, UniProt P14416); test: Displacement of [125I]IABN from human dopamine D2 long receptor expressed in HEK293 cells after 60 mins by gamma counting
Sequence of D(2) dopamine receptor (P14416 whole entry): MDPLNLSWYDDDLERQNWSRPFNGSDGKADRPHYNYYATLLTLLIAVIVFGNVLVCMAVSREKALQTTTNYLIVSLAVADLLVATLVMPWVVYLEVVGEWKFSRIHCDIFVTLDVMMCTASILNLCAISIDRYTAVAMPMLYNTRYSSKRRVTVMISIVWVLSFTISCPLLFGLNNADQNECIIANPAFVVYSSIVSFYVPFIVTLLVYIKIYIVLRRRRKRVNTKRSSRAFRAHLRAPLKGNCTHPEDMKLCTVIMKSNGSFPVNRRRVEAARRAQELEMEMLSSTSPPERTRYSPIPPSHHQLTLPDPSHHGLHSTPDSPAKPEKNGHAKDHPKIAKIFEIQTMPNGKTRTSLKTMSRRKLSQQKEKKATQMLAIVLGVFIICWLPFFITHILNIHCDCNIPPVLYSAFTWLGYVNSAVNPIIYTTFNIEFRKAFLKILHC

[3] = biological target: D(3) dopamine receptor (Homo sapiens, UniProt P35462); test: Displacement of [125I]IABN from human dopamine D3 receptor expressed in HEK293 cells after 60 mins by gamma counting
Sequence of D(3) dopamine receptor (P35462 as listed by the source): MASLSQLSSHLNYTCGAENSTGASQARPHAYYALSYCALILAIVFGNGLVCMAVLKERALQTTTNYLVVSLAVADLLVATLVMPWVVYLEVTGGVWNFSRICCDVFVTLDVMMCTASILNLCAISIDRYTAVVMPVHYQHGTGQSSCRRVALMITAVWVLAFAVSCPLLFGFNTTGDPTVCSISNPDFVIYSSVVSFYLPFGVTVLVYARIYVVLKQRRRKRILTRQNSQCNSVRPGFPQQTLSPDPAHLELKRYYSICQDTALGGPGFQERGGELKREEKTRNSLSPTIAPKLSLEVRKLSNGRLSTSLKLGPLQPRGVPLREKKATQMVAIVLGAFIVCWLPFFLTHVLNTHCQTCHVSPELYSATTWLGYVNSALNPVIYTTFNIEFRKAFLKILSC

[4] = biological target: Sigma non-opioid intracellular receptor 1 (Cavia porcellus, UniProt Q60492); test: Displacement of (+)-[3H]pentazocine from sigma 1 receptor in guinea pig brain membrane homogenates after 90 mins by liquid scintillation counting
Sequence of Sigma non-opioid intracellular receptor 1 (Q60492 whole entry): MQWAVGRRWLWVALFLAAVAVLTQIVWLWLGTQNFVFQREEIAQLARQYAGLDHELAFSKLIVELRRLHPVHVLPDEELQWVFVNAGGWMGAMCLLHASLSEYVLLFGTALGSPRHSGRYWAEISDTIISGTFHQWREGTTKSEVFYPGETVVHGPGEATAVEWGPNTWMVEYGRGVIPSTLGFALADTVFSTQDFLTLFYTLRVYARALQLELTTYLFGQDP

[5] = biological target: T2, Vesicular acetylcholine transporter (Homo sapiens, UniProt Q16572); test: Displacement of (-)-[3H]vesamicol from human VAChT expressed in rat PC12 A123.7 cells after 20 hrs
T2 sequence (Q16572 whole entry): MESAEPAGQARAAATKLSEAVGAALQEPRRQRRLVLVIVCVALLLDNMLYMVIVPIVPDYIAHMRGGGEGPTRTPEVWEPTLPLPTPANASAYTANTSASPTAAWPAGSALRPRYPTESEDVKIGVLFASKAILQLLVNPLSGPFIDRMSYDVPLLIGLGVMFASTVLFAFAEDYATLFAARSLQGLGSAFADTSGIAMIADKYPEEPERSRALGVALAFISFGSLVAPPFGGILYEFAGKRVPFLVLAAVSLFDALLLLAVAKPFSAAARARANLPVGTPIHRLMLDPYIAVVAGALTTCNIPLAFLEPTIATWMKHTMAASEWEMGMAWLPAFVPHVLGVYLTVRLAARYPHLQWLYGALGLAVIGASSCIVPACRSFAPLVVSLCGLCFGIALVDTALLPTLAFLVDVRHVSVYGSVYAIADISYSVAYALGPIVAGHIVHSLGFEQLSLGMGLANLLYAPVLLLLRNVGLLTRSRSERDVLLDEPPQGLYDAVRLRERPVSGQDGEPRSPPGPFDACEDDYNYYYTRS

Ki [1]	Ki [2]	Ki [3]	Ki [4]	SMILES	Ki [5]
2540 nM	1350 nM	> 20 µM	0.48 nM	O=C(c1ccc(F)cc1)C1CCN([C@H]2CCN(Cc3ccc(F)cc3)C[C@@H]2O)CC1	–
–	1490 nM	> 15 µM	–	COc1ccc(C(=O)C2CCN([C@H]3CCN(Cc4ccc(F)cc4)C[C@@H]3O)CC2)cc1	–
–	–	–	3140 nM	O=C(c1ccc(F)cc1)C1CCN([C@H]2CCN(C(=O)c3ccc(F)cc3)C[C@@H]2O)CC1	3600 nM
–	–	–	208 nM	COc1ccc(C(=O)C2CCN([C@H]3CN(Cc4ccccc4)CC[C@@H]3O)CC2)cc1	36 nM

SMILES	Ki [1]	Ki [2]	Ki [3]	Ki [4]	Ki [5]
O=C(c1ccc(F)cc1)C1CCN([C@H]2CN(Cc3cccnc3)CC[C@@H]2O)CC1	–	–	–	1160 nM	237 nM
COc1ccc(C(=O)C2CCN([C@H]3CN(Cc4cccnc4)CC[C@@H]3O)CC2)cc1	–	–	–	2220 nM	107 nM
